Reference: ChEMBL document CHEMBL4689842, “EUbOPEN Chemogenomics Library wave 1” (2021)

Tested on: HEK-293T
Test: Multiplex assay against HEK293T;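 for Population Tubulin-Different-Phenotype (%): share of the cells with healthy nuclei that show this phenotype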
Format: toxicity, cell-based
Details: human
Method in brief: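 Live cells carried four stains from seeding: Hoechst33342, BioTracker Green Microtubule Cytoskeleton Dye, MitoTracker Red and Annexin V Alexa Fluor 680. They were imaged on a CQ1 microscope at 37°C and 5% CO2 after compound addition. Using CellPathfinder machine-learning gating, cells were split into Hoechst high-intensity objects or normal cells, normal cells into healthy, pyknosed or fragmented nuclei, and pyknosed cells into mitotic or apoptotic; tubulin, mitochondrial-mass and membrane-permeability phenotypes are per cents of healthy-nucleus cells.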

[1] = 12 h, 1 µM, compound concentration 1 uM, replicate 1
[2] = 12 h, 1 µM, compound concentration 1 uM, replicate 2
[3] = 12 h, 10 µM, compound concentration 10 uM, replicate 1
[4] = 12 h, 10 µM, compound concentration 10 uM, replicate 2
[5] = 24 h, 1 µM, compound concentration 1 uM, replicate 1
[6] = 24 h, 1 µM, compound concentration 1 uM, replicate 2
[7] = 24 h, 10 µM, compound concentration 10 uM, replicate 1
[8] = 24 h, 10 µM, compound concentration 10 uM, replicate 2
[9] = 48 h, 1 µM, compound concentration 1 uM, replicate 1
[10] = 48 h, 1 µM, compound concentration 1 uM, replicate 2
[11] = 48 h, 10 µM, compound concentration 10 uM, replicate 1
[12] = 48 h, 10 µM, compound concentration 10 uM, replicate 2

COc1cc(Nc2nccc(-c3cnn4nc(OC)ccc34)n2)cc(C(F)(F)F)c1
Population Apoptotic (%) [1]: 47%
Population Fragmented Nuclei (%) [1]: 16%
Population Healthy Nuclei (%) [1]: 19%
Population Hoechst High Intensity Objects (%) [1]: 13%
Population Membrane Permeable-Phenotype (%) [1]: 2%
Population Mitochondria Different-Phenotype (%) [1]: 77%
Population Mitotic Cells (%) [1]: 52%
Population Normal (%) [1]: 86%
Population Pyknosed Nuclei (%) [1]: 64%
Population Tubulin-Different-Phenotype (%) [1]: 30%
Total Cell Count [1]: 214
Population Apoptotic (%) [2]: 7%
Population Fragmented Nuclei (%) [2]: 6%
Population Healthy Nuclei (%) [2]: 44%
Population Hoechst High Intensity Objects (%) [2]: 1%
Population Membrane Permeable-Phenotype (%) [2]: 11%
Population Mitochondria Different-Phenotype (%) [2]: 14%
Population Mitotic Cells (%) [2]: 92%
Population Normal (%) [2]: 98%
Population Pyknosed Nuclei (%) [2]: 48%
Population Tubulin-Different-Phenotype (%) [2]: 17%
Total Cell Count [2]: 192
Population Apoptotic (%) [3]: 68%
Population Fragmented Nuclei (%) [3]: 33%
Population Healthy Nuclei (%) [3]: 21%
Population Hoechst High Intensity Objects (%) [3]: 24%
Population Membrane Permeable-Phenotype (%) [3]: 7%
Population Mitochondria Different-Phenotype (%) [3]: 86%
Population Mitotic Cells (%) [3]: 31%
Population Normal (%) [3]: 75%
Population Pyknosed Nuclei (%) [3]: 44%
Population Tubulin-Different-Phenotype (%) [3]: 36%
Total Cell Count [3]: 317
Population Apoptotic (%) [4]: 21%
Population Fragmented Nuclei (%) [4]: 6%
Population Healthy Nuclei (%) [4]: 34%
Population Hoechst High Intensity Objects (%) [4]: 11%
Population Membrane Permeable-Phenotype (%) [4]: 4%
Population Mitochondria Different-Phenotype (%) [4]: 37%
Population Mitotic Cells (%) [4]: 78%
Population Normal (%) [4]: 88%
Population Pyknosed Nuclei (%) [4]: 59%
Population Tubulin-Different-Phenotype (%) [4]: 33%
Total Cell Count [4]: 275
Population Apoptotic (%) [5]: 47%
Population Fragmented Nuclei (%) [5]: 16%
Population Healthy Nuclei (%) [5]: 22%
Population Hoechst High Intensity Objects (%) [5]: 20%
Population Membrane Permeable-Phenotype (%) [5]: 2%
Population Mitochondria Different-Phenotype (%) [5]: 76%
Population Mitotic Cells (%) [5]: 52%
Population Normal (%) [5]: 79%
Population Pyknosed Nuclei (%) [5]: 61%
Population Tubulin-Different-Phenotype (%) [5]: 35%
Total Cell Count [5]: 221
Population Apoptotic (%) [6]: 8%
Population Fragmented Nuclei (%) [6]: 6%
Population Healthy Nuclei (%) [6]: 65%
Population Hoechst High Intensity Objects (%) [6]: 3%
Population Membrane Permeable-Phenotype (%) [6]: 9%
Population Mitochondria Different-Phenotype (%) [6]: 11%
Population Mitotic Cells (%) [6]: 91%
Population Normal (%) [6]: 96%
Population Pyknosed Nuclei (%) [6]: 27%
Population Tubulin-Different-Phenotype (%) [6]: 17%
Total Cell Count [6]: 252
Population Apoptotic (%) [7]: 75%
Population Fragmented Nuclei (%) [7]: 33%
Population Healthy Nuclei (%) [7]: 20%
Population Hoechst High Intensity Objects (%) [7]: 23%
Population Membrane Permeable-Phenotype (%) [7]: 1%
Population Mitochondria Different-Phenotype (%) [7]: 84%
Population Mitotic Cells (%) [7]: 24%
Population Normal (%) [7]: 76%
Population Pyknosed Nuclei (%) [7]: 46%
Population Tubulin-Different-Phenotype (%) [7]: 39%
Total Cell Count [7]: 330
Population Apoptotic (%) [8]: 23%
Population Fragmented Nuclei (%) [8]: 7%
Population Healthy Nuclei (%) [8]: 55%
Population Hoechst High Intensity Objects (%) [8]: 13%
Population Membrane Permeable-Phenotype (%) [8]: 4%
Population Mitochondria Different-Phenotype (%) [8]: 45%
Population Mitotic Cells (%) [8]: 76%
Population Normal (%) [8]: 86%
Population Pyknosed Nuclei (%) [8]: 36%
Population Tubulin-Different-Phenotype (%) [8]: 42%
Total Cell Count [8]: 293
Population Apoptotic (%) [9]: 62%
Population Fragmented Nuclei (%) [9]: 18%
Population Healthy Nuclei (%) [9]: 25%
Population Hoechst High Intensity Objects (%) [9]: 21%
Population Membrane Permeable-Phenotype (%) [9]: 2%
Population Mitochondria Different-Phenotype (%) [9]: 41%
Population Mitotic Cells (%) [9]: 37%
Population Normal (%) [9]: 78%
Population Pyknosed Nuclei (%) [9]: 56%
Population Tubulin-Different-Phenotype (%) [9]: 18%
Total Cell Count [9]: 219
Population Apoptotic (%) [10]: 4%
Population Fragmented Nuclei (%) [10]: 5%
Population Healthy Nuclei (%) [10]: 83%
Population Hoechst High Intensity Objects (%) [10]: 3%
Population Membrane Permeable-Phenotype (%) [10]: 5%
Population Mitochondria Different-Phenotype (%) [10]: 6%
Population Mitotic Cells (%) [10]: 95%
Population Normal (%) [10]: 96%
Population Pyknosed Nuclei (%) [10]: 10%
Total Cell Count [10]: 465
Population Apoptotic (%) [11]: 74%
Population Fragmented Nuclei (%) [11]: 39%
Population Healthy Nuclei (%) [11]: 24%
Population Hoechst High Intensity Objects (%) [11]: 25%
Population Membrane Permeable-Phenotype (%) [11]: 0%
Population Mitochondria Different-Phenotype (%) [11]: 86%
Population Mitotic Cells (%) [11]: 25%
Population Normal (%) [11]: 74%
Population Pyknosed Nuclei (%) [11]: 36%
Population Tubulin-Different-Phenotype (%) [11]: 56%
Total Cell Count [11]: 331
Population Apoptotic (%) [12]: 42%
Population Fragmented Nuclei (%) [12]: 7%
Population Healthy Nuclei (%) [12]: 63%
Population Hoechst High Intensity Objects (%) [12]: 9%
Population Membrane Permeable-Phenotype (%) [12]: 2%
Population Mitochondria Different-Phenotype (%) [12]: 35%
Population Mitotic Cells (%) [12]: 57%
Population Normal (%) [12]: 90%
Population Pyknosed Nuclei (%) [12]: 28%
Population Tubulin-Different-Phenotype (%) [12]: 39%
Total Cell Count [12]: 297
